Reference: ChEMBL document CHEMBL3526009, “Breast cancer resistance protein (ABCG2) determines distribution of genistein phase II metabolites: reevaluation of the roles of ABCG2 in the disposition of genistein” (Drug Metab Dispos, 2012)

Assays:
[1] = Drug transport in human Caco2 cells assessed as basolateral excretion of compound treated with genistein at 10 uM after 4 hrs by UPLC-MS/MS analysis in presence of BCRP inhibitor Ko143; format: ADME, cell-based; settings: caco-2, 4 h
Procedure, shortened: (§1)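 Caco-2 TC7 monolayers on 3 μm polycarbonate inserts, used 19–22 days post-seeding (TEER ≥460 Ω/cm2). Genistein 2 or 10 μM in HBSS pH 7.4 applied apically, ±5 μM Ko143 apically; sampling both sides at 0–4 h hourly with replacement, triplicate. Genistein and four conjugates plus intracellular amounts at 4 h by UPLC-MS/MS; mass balance versus dose added.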

[2] = Stability in potassium phosphate buffer at pH 7.4 up to 4 hrs; format: physicochemical; settings: pH 7.4, 4 h
Procedure, shortened: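 Negative control run under the blood-incubation conditions but in 50 mM potassium phosphate buffer, pH 7.4, instead of blood. Genistein glucuronides (G-7-G plus G-4′-G, with aglycone) or sulfates (G-7-S plus G-4′-S, with aglycone) held at 37°C in a shaking water bath up to 4 h. Sampled at 0, 60, 120 and 240 min and read by UPLC-MS/MS.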

[3] = Drug transport in human Caco2 cells assessed as basolateral excretion of compound treated with genistein at 2 uM after 4 hrs by UPLC-MS/MS analysis in presence of BCRP inhibitor Ko143; format: ADME, cell-based; settings: caco-2, 4 h; procedure, shortened: as §1
[4] = tested on: Blood; assay: Stability in Wistar rat blood at 3 uM up to 4 hrs by UPLC-MS/MS analysis; format: ADME, tissue-based
Procedure, shortened: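 Genistein glucuronide mixture (G-7-G plus G-4′-G, 3 μM) with 3.8 μM genistein incubated in fresh rat whole blood, 37°C shaking water bath. Sampled at 0, 60, 120 and 240 min. Reaction stopped with acetonitrile containing daidzein internal standard. Genistein and conjugates quantified by UPLC-MS/MS using multiple reaction monitoring. n = 3.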

Row | Drug transport [1] | Stability [2] | Drug transport [3] | Stability [4] | SMILES
1 | Active | Stable | Active | Stable | O=c1c(-c2ccc(OS(=O)(=O)O)cc2)coc2cc(O)cc(O)c12
2 | Active | Stable | Active | Stable | O=c1c(-c2ccc(O)cc2)coc2cc(OS(=O)(=O)O)cc(O)c12
